Source: ChEMBL document CHEMBL4145483, “Quinoxaline derivatives as new inhibitors of coxsackievirus B5” (Eur J Med Chem, 2018)
Converted amounts (≈) assume the structure as drawn. The source made the active and inactive calls. The rule behind the calls is not given here.

Tests used:
Human orthopneumovirus = experiment: Antiviral activity against Human respiratory syncytial virus A2 ATCC VR 1540 infected in African green monkey Vero 76 cells after 5 days by plaque reduction assay; assay type: functional, organism-based; details: ATCC VR 1540, Vero 76, 120 h
Summary of the method: (§1)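 Plaque reduction in Vero-76 monolayers, with cytotoxicity measured in parallel on the same plate. EC50 is the concentration reducing plaque number by 50%, derived by linear regression. CC50 is the concentration reducing viability of mock-infected Vero-76 cells by 50%, by MTT. Selectivity index is CC50/EC50.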

[1] = Cytotoxicity against golden hamster BHK21 cells assessed as reduction in cell viability after 48 to 96 hrs by MTT assay; assay type: cell-based, Mesocricetus auratus, BHK-21
Summary of the method: (§2)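 Cells are grown in medium with serum: MT-4 at 4×10^5 cells/ml in RPMI-1640 with 10% FBS; MDBK at 6×10^5 in MEM-E with 10% horse serum; BHK at 1×10^6 in MEM-E with 10% FBS; Vero-76 at 4×10^5 in D-MEM with 10% FBS. Serial dilutions are added at 37 °C, 5% CO2, and viability is read by MTT after 48–96 h. CC50 comes from linear regression. For MDBK, selectivity index is CC50/BVDV EC50.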

[2] = tested on: Vesicular stomatitis Indiana virus; experiment: Antiviral activity against Vesicular stomatitis virus Indiana ATCC VR 1540 infected in African green monkey Vero 76 cells after 3 days by plaque reduction assay; assay type: functional, organism-based; details: ATCC VR 1540, Vero 76, 72 h
[3] = tested on: Human immunodeficiency virus 1; experiment: Antiviral activity against HIV1 3B infected in human MT4 cells assessed as protection against virus-induced cytopathic effect after 3 to 4 days by MTT assay; assay type: functional, organism-based; details: Human immunodeficiency virus 1, 3B
Summary of the method: (§3)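 MT-4 cells in exponential growth are acutely infected with HIV-1 at m.o.i. 0.01 and exposed to serial compound dilutions. Viability is read by MTT after 3–4 days at 37 °C. EC50 is the concentration giving 50% protection from virus-induced cytopathogenicity, and CC50 is taken from mock-infected MT-4 cells. Both are fitted by linear regression, and the selectivity index is CC50/EC50.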

Yellow fever virus = experiment: Antiviral activity against Yellow fever virus 17D infected in golden hamster BHK21 cells assessed as protection against virus-induced cytopathic effect after 3 to 4 days by MTT assay; assay type: functional, organism-based; details: BHK-21
[4] = tested on: Mammalian orthoreovirus 1; experiment: Antiviral activity against Reovirus 1 3651 ATCC VR-214 infected in golden hamster BHK21 cells assessed as protection against virus-induced cytopathic effect after 3 to 4 days by MTT assay; assay type: functional, organism-based; details: Mammalian orthoreovirus 1, 3651 ATCC VR-214, BHK-21
Summary of the method: (§4)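 Cytopathic-effect protection assay. MDBK (BVDV) or BHK (Reo-1) cells are infected in the presence of serial compound dilutions. After 3 or 4 days at 37 °C, viability is read by MTT. EC50 is the concentration giving 50% protection from virus-induced cytopathogenicity, derived by linear regression.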

[5] = Cytotoxicity against MDBK cells assessed as reduction in cell viability after 48 to 96 hrs by MTT assay; assay type: cell-based, Bos taurus; details: cattle; summary of the method: as §2
Human alphaherpesvirus 1 = experiment: Antiviral activity against HSV1 KOS ATCC VR 1493 infected in African green monkey Vero 76 cells after 3 days by plaque reduction assay; assay type: functional, organism-based; details: Human alphaherpesvirus 1, KOS ATCC VR1493, Vero 76, 72 h; summary of the method: as §1
[6] = Cytotoxicity against African green monkey Vero 76 cells assessed as reduction in cell viability after 48 to 96 hrs by MTT assay; assay type: cell-based; details: chlorocebus sabaeus; summary of the method: as §2
[7] = Selectivity index, ratio of CC50 for African green monkey Vero 76 cells to EC50 for Coxsackievirus B5 Ohio-1 ATCC VR-29; assay type: toxicity; details: read-out: Ratio CC50/EC50; summary of the method: as §1
[8] = Cytotoxicity against human MT4 cells assessed as reduction in cell viability after 48 to 96 hrs by MTT assay; assay type: cell-based; summary of the method: as §2
Coxsackievirus B5 [9] = experiment: Antiviral activity against Coxsackievirus B5 Ohio-1 ATCC VR 29 infected in African green monkey Vero 76 cells after 3 days by plaque reduction assay; assay type: functional, organism-based; details: Enterovirus B, Ohio-1 ATCC VR 29, Vero 76, 72 h; summary of the method: as §1
[10] = tested on: Bovine viral diarrhea virus 1; experiment: Antiviral activity against BVDV NADL ATCC VR-534 infected in MDBK cells assessed as protection against virus-induced cytopathic effect after 3 to 4 days by MTT assay; assay type: functional, organism-based, Bovine viral diarrhea virus 1-NADL; details: Bovine viral diarrhea virus isolates and strains, ATCC VR-534, MDBK; summary of the method: as §4
[11] = tested on: Human poliovirus 1 strain Sabin; experiment: Antiviral activity against Poliovirus 1 Sabin ATCC VR 1562 infected in African green monkey Vero 76 cells after 2 days by plaque reduction assay; assay type: functional, organism-based; details: Enterovirus C, ATCC VR 1562, Vero 76, 48 h
Vaccinia virus = experiment: Antiviral activity against Vaccinia virus Lister ATCC VR 1549 infected in African green monkey Vero 76 cells after 3 days by plaque reduction assay; assay type: functional, organism-based; details: Orthopoxvirus vaccinia, ATCC VR 1549, Vero 76, 72 h
[12] = tested on: Human immunodeficiency virus 1; experiment: Antiviral activity against HIV1 3B infected in human MT4 cells assessed as inhibition of viral replication by MTT assay; assay type: functional, organism-based; details: Human immunodeficiency virus 1, 3B; summary of the method: as §3
Coxsackievirus B5 [13] = experiment: Antiviral activity against Coxsackievirus B5 Ohio-1 ATCC VR 29 infected in African green monkey Vero 76 cells assessed as reduction in viral titre at 1 uM preincubated for 2 hrs followed by viral infection and subsequent compound washout at 2 hrs post infection by plaque assay; assay type: functional, organism-based
Summary of the method: (§5)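 Time of addition. Confluent Vero-76 monolayers are infected with CV-B5 at m.o.i. 0.3. Compound at 1 μM is given at −2 to 0 h then removed, at 0 h then removed or kept, or at 2, 4, 6, 8 or 12 h post infection. After 3 days, monolayers are collected and titred by plaque assay, in two independent experiments each done in duplicate.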

Coxsackievirus B5 [14] = experiment: Antiviral activity against Coxsackievirus B5 Ohio-1 ATCC VR 29 infected in African green monkey Vero 76 cells assessed as reduction in viral titre incubated for 60 mins at 4 degC measured after 24 hrs by plaque assay; assay type: functional, organism-based
Summary of the method: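 Adsorption assay. Vero-76 cells are infected with CV-B5 (m.o.i. 0.1) with or without compound for 60 min at 4 °C. Unbound virus is removed, cells are washed twice with PBS and overlaid with MEM containing 1% methylcellulose. Plaques are counted after 24 h at 37 °C.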

Coxsackievirus B5 [15] = experiment: Antiviral activity against Coxsackievirus B5 Ohio-1 ATCC VR 29 infected in African green monkey Vero 76 cells assessed as reduction in viral infectivity at 4 to 20 uM after 1 hr by plaque assay; assay type: functional, organism-based
Summary of the method: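 Virucidal test. A CV-B5 suspension (5×10^5 PFU/ml) is incubated with 4 or 20 μM compound, or without, for 1 h at 37 °C. Residual infectivity is then measured by plaque assay on Vero-76 cells.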

Coxsackievirus B5 [16] = experiment: Antiviral activity against Coxsackievirus B5 Ohio-1 ATCC VR 29 infected in African green monkey Vero 76 cells assessed as reduction in viral titre at 1 uM treated simultaneously with viral infection by plaque assay; assay type: functional, organism-based; summary of the method: as §5
Coxsackievirus B5 [17] = experiment: Antiviral activity against Coxsackievirus B5 Ohio-1 ATCC VR 29 infected in African green monkey Vero 76 cells assessed as reduction in viral titre at 1 uM treated simultaneously with viral infection and subsequent compound washout after 2 hrs by plaque assay; assay type: functional, organism-based; summary of the method: as §5
Coxsackievirus B5 [18] = experiment: Antiviral activity against Coxsackievirus B5 Ohio-1 ATCC VR 29 infected in African green monkey Vero 76 cells assessed as reduction in viral replication at 1 uM measured at 4 to 12 hrs post infection by plaque assay; assay type: functional, organism-based; summary of the method: as §5
Coxsackievirus B5 [19] = experiment: Antiviral activity against Coxsackievirus B5 Ohio-1 ATCC VR 29 infected in African green monkey Vero 76 cells assessed as reduction in viral yield after 72 hrs by plaque reduction assay; assay type: functional, organism-based
Coxsackievirus B5 [20] = experiment: Antiviral activity against Coxsackievirus B5 Ohio-1 ATCC VR 29 infected in African green monkey Vero 76 cells assessed as reduction in viral replication at 1 uM measured up to 2 hrs post infection by plaque assay; assay type: functional, organism-based; summary of the method: as §5
[21] = Selectivity index, ratio of CC50 for MDBK cells to EC50 for BVDV NADL ATCC VR-534; assay type: toxicity; details: cattle, read-out: Ratio CC50/EC50; summary of the method: as §2
[22] = Selectivity index, ratio of CC50 for human MT4 cells to EC50 for HIV1 3B; assay type: toxicity; details: read-out: Ratio CC50/EC50; summary of the method: as §3

Compound | EC50 (Human orthopneumovirus) [µM] | CC50 [1] [µM] | EC50 [2] [µM] | EC50 [3] [µM] | EC50 (Yellow fever virus) [µM] | EC50 [4] [µM] | CC50 [5] [µM] | EC50 (Human alphaherpesvirus 1) [µM] | CC50 [6] [µM] | selectivity ratio [7] | CC50 [8] [µM] | EC50 (Coxsackievirus B5 [9]) [µM] | EC50 [10] [µM] | EC50 [11] [µM] | EC50 (Vaccinia virus) [µM] | also measured
COc1nc2ccc(CSc3ccc(C(=O)O)cc3)cc2nc1OC | > 65 | 65 | > 65 | > 68 | > 65 | > 65 | > 100 | > 65 | 65 | 1080 | 68 | 0.06 | > 100 | > 65 | > 65 | 
C=CCCCOc1cnc2cc(C)c(C)cc2n1 |  |  |  |  |  |  |  |  |  |  |  |  |  |  |  | IC50 [12]: 0.22 µg/mL (≈ 0.908 µM)
C[C@@]1(O)[C@H](O)[C@@H](CO)O[C@H]1n1cnc2c(=O)[nH]c(N)nc21 [2'-B-METHYL-GUANOSINE] |  | > 100 |  |  | 1.9 | 1.9 | > 100 |  |  |  |  |  | 1.1 |  |  | 
CCOC(=O)c1ccc(SCc2ccc3nc(OC)c(OC)nc3c2)cc1 | > 100 | > 100 | > 100 | > 100 | > 100 | > 100 | > 100 | > 100 | > 100 | > 1110 | > 100 | 0.09 | > 100 | > 100 | > 100 | Activity (Coxsackievirus B5 [13]): inactive; Activity (Coxsackievirus B5 [14]): inactive; Activity (Coxsackievirus B5 [15]): inactive; Activity (Coxsackievirus B5 [16]): Active; Activity (Coxsackievirus B5 [17]): inactive; Activity (Coxsackievirus B5 [18]): inactive; Activity (Coxsackievirus B5 [19]): Dose-dependent effect; Activity (Coxsackievirus B5 [20]): Active
Cc1cc(CCCOc2c(C)cc(-c3noc(C(F)(F)F)n3)cc2C)on1 [PLECONARIL] |  |  |  |  |  |  |  |  | > 100 |  |  | 0.005 |  |  |  | 
COc1nc2ccc(CSc3ccc(Cl)c(Cl)c3)cc2nc1OC | > 75 | 80 | > 75 | > 48 | > 80 | > 80 | > 100 | > 75 | 75 |  | 48 | > 75 | > 100 | > 75 | > 75 | 
CCOC(=O)CC[C@H](NC(=O)c1ccc(SCc2ccc3nc(OC)c(OC)nc3c2)nc1)C(=O)OCC | > 100 | 85 | > 100 | > 19 | > 85 | > 85 | > 100 | > 100 | > 100 | > 1.7 | 19 | 56 | 10 | > 100 | > 100 | selectivity ratio [21]: > 10
COc1nc2ccc(CSc3ccc(C(=O)O)cn3)cc2nc1OC | > 90 | > 100 | > 90 | > 100 | > 100 | > 100 | > 100 | > 90 | 90 | 23 | > 100 | 3.8 | > 100 | > 90 | > 90 | 
CCOC(=O)c1ccc(SCc2ccc3nc(OC)c(OC)nc3c2)nc1 | > 100 | > 100 | > 100 | > 100 | > 100 | > 100 | > 100 | > 100 | > 100 | > 333 | > 100 | 0.3 | > 100 | > 100 | > 100 | 
CCOC(=O)CC[C@H](NC(=O)c1ccccc1SCc1ccc2nc(OC)c(OC)nc2c1)C(=O)OCC | > 100 | > 100 | > 100 | > 60 | > 100 | > 100 | > 100 | > 100 | > 100 |  | 60 | > 100 | > 100 | > 100 | > 100 | 
COc1nc2ccc(CSc3ccccn3)cc2nc1OC | > 100 | > 100 | > 100 | > 28 | > 100 | > 100 | > 100 | > 100 | > 100 |  | 28 | > 100 | > 100 | > 100 | > 100 | 
COc1nc2ccc(CSc3ccc4ccccc4c3)cc2nc1OC | > 100 | > 100 | > 100 | 36 | > 100 | > 100 | > 100 | > 100 | > 100 |  | > 100 | > 100 | > 100 | > 100 | > 100 | selectivity ratio [22]: 2.7
